Broadly, the IC50 is the concentration at which inhibition is half-maximal. Read a high IC50 as lower potency. Broadly, the half-life is how long it takes for the measured level to halve.

The values below come from ChEMBL document CHEMBL1150273, “Aza-peptidyl Michael acceptors. A new class of potent and selective inhibitors of asparaginyl endopeptidases (legumains) from evolutionarily diverse pathogens” (J Med Chem, 2008).

Molecules are shown by their SMILES. Active and inactive are the calls of the source. The calls are words filed in the database; no cut-off is given here. Bounds are passed on as bounds.

The target in series [1] is T1, Calpain-1 catalytic subunit (Homo sapiens) (UniProt P07384).
T1 sequence (whole entry): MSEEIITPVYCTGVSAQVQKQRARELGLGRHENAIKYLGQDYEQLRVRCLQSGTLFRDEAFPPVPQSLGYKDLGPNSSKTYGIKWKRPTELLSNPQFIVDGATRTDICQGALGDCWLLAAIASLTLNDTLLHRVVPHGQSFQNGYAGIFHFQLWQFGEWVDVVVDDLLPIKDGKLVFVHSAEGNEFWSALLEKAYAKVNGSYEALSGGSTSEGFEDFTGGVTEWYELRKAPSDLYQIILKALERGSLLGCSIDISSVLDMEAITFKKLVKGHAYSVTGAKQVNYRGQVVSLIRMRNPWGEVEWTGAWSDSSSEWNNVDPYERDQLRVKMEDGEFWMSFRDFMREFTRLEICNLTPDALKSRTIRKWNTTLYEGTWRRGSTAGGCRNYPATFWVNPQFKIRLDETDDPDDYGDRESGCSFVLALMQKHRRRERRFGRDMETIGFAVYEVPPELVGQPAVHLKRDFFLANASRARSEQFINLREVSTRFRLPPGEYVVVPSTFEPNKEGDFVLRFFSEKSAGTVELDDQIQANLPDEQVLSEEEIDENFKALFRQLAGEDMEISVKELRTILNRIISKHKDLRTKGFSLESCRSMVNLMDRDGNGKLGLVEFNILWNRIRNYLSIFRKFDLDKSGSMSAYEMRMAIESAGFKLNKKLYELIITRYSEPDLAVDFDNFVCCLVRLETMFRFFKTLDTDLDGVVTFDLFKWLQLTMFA
The series is described as follows: Inhibition of calpain 1 assessed as ratio of pseudo-first-order inhibition rate constant to inhibitor concentration.

The target in series [2] is T2, Caspase-6 (Homo sapiens) (UniProt P55212).
T2 sequence (whole entry): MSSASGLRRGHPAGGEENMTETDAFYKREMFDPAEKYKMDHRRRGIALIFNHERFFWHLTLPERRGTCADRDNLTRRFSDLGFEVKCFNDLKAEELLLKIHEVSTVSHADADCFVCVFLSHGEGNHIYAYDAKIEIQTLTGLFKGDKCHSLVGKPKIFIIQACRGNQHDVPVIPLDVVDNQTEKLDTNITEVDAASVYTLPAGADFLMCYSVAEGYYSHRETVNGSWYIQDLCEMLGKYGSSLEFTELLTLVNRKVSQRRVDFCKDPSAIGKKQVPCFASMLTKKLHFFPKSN
Put plainly: Inhibition of caspase 6 assessed as ratio of pseudo-first-order inhibition rate constant to inhibitor concentration. The procedure, abridged: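 Caspase-6 at 5 nM final, assayed in the same Pipes/NaCl/CHAPS/sucrose/DTT buffer, pH 7.2, 37 °C with Ac-Asp-Glu-Val-Asp-AMC by the progress curve method; inhibitor stocks 5 × 10^-3 to 2.42 × 10^-6 M in DMSO; rates corrected for substrate using KM 236.35 µM.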

The target in series [3] is Lys-gingipain HG66 (Porphyromonas gingivalis) (UniProt P72197). The series is described as follows: Inhibition of Porphyromonas gingivalis gingipain K assessed as ratio of pseudo-first-order inhibition rate constant to inhibitor concentration. The procedure, abridged:
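Gingipain K diluted to 4.61 nM in 0.2 M Tris-HCl, 0.1 M NaCl, 5 mM CaCl2, 2 mM DTT, pH 8.0 and incubated with inhibitor (DMSO) at room temperature; aliquots taken at intervals into buffer with Suc-Ala-Phe-Lys-AMC; fluorescence at 465 nm; pseudo-first-order kinetics.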

Series [4] deals with Schistosoma mansoni. Put plainly: Inhibition of Schistosoma mansoni AE assessed as ratio of pseudo-first-order inhibition rate constant to inhibitor concentration. The procedure, abridged: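 Autoactivated recombinant SmAE added to six inhibitor concentrations (0–1 µM final) in 0.1 M citrate phosphate, 2 mM DTT, pH 6.8 with 20 µM Cbz-Ala-Ala-Asn-AMC; progress followed every 2 s for 30 min at 25 °C (ex 355, em 460 nm); kobs/[I] by nonlinear regression, corrected for substrate by factor 1.33.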

Series [5] in a line: Inhibition of Ixodes ricinus AE expressed in Pichia pastoris after 20 mins. The procedure, abridged: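 Recombinant AE zymogens expressed in Pichia pastoris; SmAE and TvAE1 autoactivated in 0.5 M sodium acetate, 4 mM DTT, pH 4.5, 37 °C, 3 h to overnight; IrAE used without activation. Buffer 0.1 M citrate phosphate, 4 mM DTT, pH 6.8 (SmAE, TvAE1) or pH 5.5 (IrAE). Inhibitor 2.0–0.0002 µM final, 20 min preincubation at room temperature; 10 µM final Cbz-Ala-Ala-Asn-AMC, 20 min; IC50 from RFU/min vs concentration.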

Series [6] can be described thus: Stability assessed as half life in citrate phosphate buffer at pH 5.8 in presence of dithiothreitol. It counts as physicochemical. The note with it: citrate phosphate buffer with dithiothreitol.

As for `C[C@H](NC(=O)OCc1ccccc1)C(=O)N[C@@H](C)C(=O)NN(CC(N)=O)C(=O)/C=C/C(=O)N(Cc1ccccc1)Cc1ccccc1`, the Ratio is under 1 M⁻¹ s⁻¹ in series [1], 2 M⁻¹ s⁻¹ in series [3] and 5800 M⁻¹ s⁻¹ in series [4]. The result in series [2] was inactive. In series [5], this compound displayed an IC50 of 450 nM.

For the compound `C[C@H](NC(=O)OCc1ccccc1)C(=O)N[C@@H](C)C(=O)NN(CC(N)=O)C(=O)/C=C/C(=O)N(C)Cc1ccccc1`, the result in series [1] and in series [2] was inactive. Also, in series [3], the Ratio was determined as 1 M⁻¹ s⁻¹. The compound also yielded an IC50 in series [5] of under 1 nM. In addition, the half-life in series [6] came out at 6.27 h.

`CCOC(=O)/C=C/C(=O)N(CC(N)=O)NC(=O)[C@H](C)NC(=O)[C@H](C)NC(=O)OCc1ccccc1`: the outcome in series [1] and in series [2] was inactive. Also, the Ratio in series [3] stood at 6 M⁻¹ s⁻¹. The same compound displayed an IC50 in series [5] of 4.5 nM. Moreover, the half-life in series [6] stood at 0.317 h.

For the compound `C[C@H](NC(=O)OCc1ccccc1)C(=O)N[C@@H](C)C(=O)NN(CC(N)=O)C(=O)/C=C/C(=O)N(C)Cc1cccc2ccccc12`, the result in series [1] and in series [2] was inactive. The Ratio came out at 6 M⁻¹ s⁻¹ in series [3] and 16900 M⁻¹ s⁻¹ in series [4]. This compound also returned a half-inhibitory concentration (IC50) in series [5] of 5.5 nM.
